The text below walks through data of ChEMBL document CHEMBL4257579, “Analogs of penfluridol as chemotherapeutic agents with reduced central nervous system activity” (Bioorg Med Chem Lett, 2018).

Holding throughout (type): cell-based
The target of assay [1] is T1, Beta-3 adrenergic receptor (Homo sapiens, UniProt P13945). Nature of the assay: Displacement of [3H]CGP12177 from human beta 3 adrenergic receptor expressed in HEK293FlpIN cells by radioligand binding assay. The gist of the method:
(§1)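 Ki values were calculated from the radioligand displacement data.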
Target sequence in this assay (P13945 whole entry): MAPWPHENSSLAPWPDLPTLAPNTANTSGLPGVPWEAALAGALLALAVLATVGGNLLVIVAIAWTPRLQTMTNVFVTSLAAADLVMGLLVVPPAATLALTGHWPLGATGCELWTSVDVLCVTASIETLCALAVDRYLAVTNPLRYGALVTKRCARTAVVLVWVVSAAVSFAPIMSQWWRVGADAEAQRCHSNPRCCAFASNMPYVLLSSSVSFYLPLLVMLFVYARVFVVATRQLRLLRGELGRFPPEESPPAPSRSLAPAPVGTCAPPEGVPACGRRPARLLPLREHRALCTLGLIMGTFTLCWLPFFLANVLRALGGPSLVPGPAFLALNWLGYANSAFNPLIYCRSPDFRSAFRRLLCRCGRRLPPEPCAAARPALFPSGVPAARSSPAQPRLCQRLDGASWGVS

Assay [2] concerns the target T1, Beta-3 adrenergic receptor. Nature of the assay: Displacement of [3H]CGP12177 from human beta 3 adrenergic receptor expressed in HEK293FlpIN cells by radioligand binding assay relative to control. The conditions noted are these: concentration not given here.
Target sequence in this assay (P13945 whole entry, looked up): as the sequence (P13945 whole entry) above
The target in assay [3] is Alpha-1D adrenergic receptor (Homo sapiens, UniProt P25100). Description: Displacement of [3H]Prazosin from human alpha 1D adrenergic receptor expressed in HEK cells by radioligand binding assay. The gist of the method:
as §1

For assay [4], the target named is Alpha-2B adrenergic receptor (Homo sapiens) (UniProt P18089). Description: Displacement of [3H]Rauwolscine from human alpha 2B adrenergic receptor expressed in HEK293T cells by radioligand binding assay relative to control. As to conditions: concentration not given here.
Chain of Alpha-2B adrenergic receptor (Homo sapiens) (P18089 whole entry): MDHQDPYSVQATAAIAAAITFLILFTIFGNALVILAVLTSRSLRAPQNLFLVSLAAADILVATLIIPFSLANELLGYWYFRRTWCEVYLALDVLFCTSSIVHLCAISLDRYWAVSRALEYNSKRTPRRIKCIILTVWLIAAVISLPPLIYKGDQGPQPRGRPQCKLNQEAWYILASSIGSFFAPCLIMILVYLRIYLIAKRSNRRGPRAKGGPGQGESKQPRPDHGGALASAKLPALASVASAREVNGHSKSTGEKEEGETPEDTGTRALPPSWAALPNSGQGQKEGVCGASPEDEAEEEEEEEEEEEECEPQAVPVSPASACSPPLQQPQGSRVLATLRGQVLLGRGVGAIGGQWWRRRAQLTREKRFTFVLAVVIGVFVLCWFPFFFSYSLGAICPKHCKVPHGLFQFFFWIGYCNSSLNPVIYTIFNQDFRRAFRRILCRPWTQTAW

Chain of Alpha-1D adrenergic receptor (P25100 whole entry): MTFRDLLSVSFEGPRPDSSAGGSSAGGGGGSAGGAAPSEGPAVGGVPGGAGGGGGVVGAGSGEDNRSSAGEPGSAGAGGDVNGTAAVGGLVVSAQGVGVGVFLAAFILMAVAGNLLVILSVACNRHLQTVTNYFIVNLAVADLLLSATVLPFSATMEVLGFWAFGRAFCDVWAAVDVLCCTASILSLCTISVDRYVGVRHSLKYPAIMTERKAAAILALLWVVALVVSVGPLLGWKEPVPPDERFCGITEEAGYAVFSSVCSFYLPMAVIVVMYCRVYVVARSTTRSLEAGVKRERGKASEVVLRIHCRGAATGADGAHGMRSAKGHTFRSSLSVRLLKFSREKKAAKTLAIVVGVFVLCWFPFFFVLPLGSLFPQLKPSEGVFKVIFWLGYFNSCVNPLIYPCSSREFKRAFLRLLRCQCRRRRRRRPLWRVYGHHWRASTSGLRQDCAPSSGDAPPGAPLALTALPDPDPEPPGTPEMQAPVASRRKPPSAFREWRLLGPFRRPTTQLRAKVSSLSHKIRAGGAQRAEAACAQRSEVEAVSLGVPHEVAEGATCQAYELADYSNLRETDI

As for `OC1(c2ccc(Cl)c(C(F)(F)F)c2)CCN(CCCC(c2ccc(F)cc2)c2ccc(F)cc2)CC1` [PENFLURIDOL], the Ki in assay [1] worked out at 515 nM; in assay [3] it was 602 nM. For the same compound, the inhibition is 94% in assay [2] and 95.6% in assay [4].
